According to publication PMC7902087 (Bioorganic & medicinal chemistry, 2020):
Like-named read-outs stand apart in the source and are kept apart here.

Tests used:
[1] = tested on: HePG2, MCF-7, Hela and PC3 cell lines; test: In vitro antitumor MTT assay, range over the four cell lines; assay type: cell-based; details: Homo sapiens, read-out: IC50 range towards the four cell lines
[2] = tested on: MCF-7 cells; test: Detection of apoptosis; assay type: cell-based, human; details: MCF-7, 24 h
[3] = tested on: MCF-7 cells; test: Cell cycle arrest analysis; assay type: cell-based, human
[4] = tested on: Human lung fibroblast (WI38) cell line; test: In vitro cytotoxicity against human normal cells; assay type: cell-based; details: WI-38, read-out: IC50 against WI38 normal cells
[5] = tested on: Hepatocellular carcinoma (HePG2); test: In vitro antitumor MTT assay, HePG2; assay type: cell-based, human
[6] = tested on: Human prostate cancer (PC3); test: In vitro antitumor MTT assay, PC3; assay type: cell-based; details: read-out: In vitro cytotoxicity IC50 PC3
[7] = tested on: Epitheliod Carcinoma Cervix cancer (Hela); test: In vitro antitumor MTT assay, Hela; details: read-out: In vitro cytotoxicity IC50 Hela
[8] = tested on: Mammary gland Breast cancer (MCF-7); test: In vitro antitumor MTT assay, MCF-7
[9] = tested on: Candida albicans CS351; test: Minimal inhibitory concentration, C. albicans; assay type: cell-based; details: broth dilution, 37 °C 18 h
[10] = tested on: Bacillus cereus UW85; test: Minimal inhibitory concentration, B. cereus; assay type: cell-based; details: broth dilution, 37 °C 18 h
[11] = tested on: Pseudomonas aeruginosa PAO1; test: Minimal inhibitory concentration, P. aeruginosa; assay type: cell-based; details: broth dilution, 37 °C 18 h
How it was run: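 Broth microdilution with serial 1:1 dilutions of test compound in Mueller Hinton broth. Wells are inoculated with bacterial suspension at 5 × 10^6 CFU/ml, and ampicillin/clavulanic acid serves as the positive control. Plates incubate at 37 °C for 18 h. MIC is the lowest concentration with no visible growth.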

[12] = tested on: Staphylococcus aureus ATCC 29213; test: Minimal inhibitory concentration, S. aureus; assay type: cell-based; details: broth dilution, 37 °C 18 h
[13] = Homo sapiens, HepG2, read-out: In vitro cytotoxicity IC50 HePG2
[14] = Homo sapiens, MCF7, read-out: In vitro cytotoxicity IC50 MCF-7
[15] = read-out: In vitro cytotoxicity IC50 HePG2, MTT, Mean ± SD, n = 3
[16] = read-out: In vitro cytotoxicity IC50 MCF-7, MTT, Mean ± SD, n = 3

C/C(=N\Nc1nc(-c2ccccc2)cs1)c1cc2ccccc2o1 [Compound 8, (E)-2-(2-(1-(benzofuran-2-yl)ethylidene)hydrazinyl)-4-(4-phenyl)thiazole]
IC50 [1]: 8.49 to 16.7 µM | late apoptotic induction compared to control cells [2]: 98 fold | Cell cycle comment [3]: pre-G1 apoptosis and cell growth arrest at G2/M

CCOC(=O)Cc1csc(N/N=C(\C)c2cc3ccccc3o2)n1 [Compound 9, Ethyl (E)-2-(2-(2-(1-(benzofuran-2-yl)ethylidene)hydrazineyl)thiazol-4-yl)acetate]
IC50 [1]: 6.55 to 13.1 µM | late apoptotic induction compared to control cells [2]: 54 fold | late apoptotic induction ([2]; control 0.15%): 8.1% | Cell cycle comment [3]: pre-G1 apoptosis and cell growth arrest at G2/M

C/C(=N\Nc1nc(C)cs1)c1cc2ccccc2o1 [Compound 11, (E)-2-(2-(1-(benzofuran-2-yl)ethylidene)hydrazineyl)-4-methylthiazole]
IC50 [1]: 4 to 8.99 µM

COc1ccc(/N=N/C(C=O)=C(/O)c2cc3ccccc3o2)cc1 [Compound 13, (E)-3-(benzofuran-2-yl)-3-hydroxy-2-((E)-(4-methoxyphenyl)diazenyl)acrylaldehyde]
IC50 [4]: 83.5 µM

C/C(=N\N=C\c1ccc([N+](=O)[O-])cc1)c1cc2ccccc2o1 [Compound 22, (E)-1-(1-(benzofuran-2-yl)ethylidene)-2-((E)-4-nitrobenzylidene) hydrazine]
IC50 [5, 13]: 77.4 ± 3.9 µM | IC50 ([6]; Homo sapiens): > 100 µM | IC50 ([7]; Homo sapiens, HeLa): > 100 µM | IC50 [8, 14]: 88.5 ± 4.6 µM

C/C(=N\N=C\c1cccc(Cl)c1)c1cc2ccccc2o1 [Compound 23, (E)-1-(1-(benzofuran-2-yl)ethylidene)-2-((E)-3-chlorobenzylidene)hydrazine]
IC50 [5, 13]: 86.5 ± 4.3 µM | IC50 ([6]; Homo sapiens): 91.8 ± 4.9 µM | IC50 ([7]; Homo sapiens, HeLa): > 100 µM | IC50 [8, 14]: > 100 µM

COc1cccc2c1C(=O)c1c(O)c3c(c(O)c1C2=O)C[C@@](O)(C(=O)CO)C[C@@H]3O[C@H]1C[C@H](N)[C@H](O)[C@H](C)O1 [DOX, doxorubicin, reference compound]
IC50 [1]: 4.17 to 8.87 µM

(E)-2-(2-(1-(benzofuran-2-yl)ethylidene)hydrazineyl)-4-(benzofuran-5-yl)thiazole [Compound 10]
IC50 [5, 15]: 21.2 ± 1.8 µM | IC50 ([6]; MTT, Mean ± SD, n = 3): 34.2 ± 2.6 µM | IC50 ([7]; MTT, Mean ± SD, n = 3): 24.1 ± 2.1 µM | IC50 [8, 16]: 25.6 ± 2.2 µM

(E)-3-(benzofuran-2-yl)-3-hydroxy-2-((E)-(2-methylphenyl) diazenyl)acrylaldehyde [Compound 17]
Minimal inhibitory concentration C. albicans [9]: 512 mg/L | IC50 [5, 15]: 72.4 ± 3.5 µM | Minimal inhibitory concentration B. cereus [10]: 256 mg/L | IC50 ([6]; MTT, Mean ± SD, n = 3): 77.6 ± 4.3 µM | IC50 ([7]; MTT, Mean ± SD, n = 3): 75 ± 4.2 µM | Minimal inhibitory concentration P. aeruginosa [11]: 512 mg/L | IC50 [8, 16]: 83.6 ± 4.3 µM | Minimal inhibitory concentration S. aureus [12]: 8 mg/L

(E)-3-(benzofuran-2-yl)-3-hydroxy-2-((E)-(3-methylphenyl) diazenyl)acrylaldehyde [Compound 16]
IC50 [5, 15]: 52.3 ± 3.1 µM | Minimal inhibitory concentration B. cereus [10]: 128 mg/L | IC50 ([6]; MTT, Mean ± SD, n = 3): 63.3 ± 3.9 µM | IC50 ([7]; MTT, Mean ± SD, n = 3): 69.4 ± 4 µM | IC50 [8, 16]: 66.2 ± 3.9 µM | Minimal inhibitory concentration S. aureus [12]: 64 mg/L
